Test results taken from ChEMBL document CHEMBL4118103, “Synthesis and Bioactivity Investigation of the Individual Components of Cyclic Lipopeptide Antibiotics” (J Med Chem, 2018).
Values after ≈ are worked out from the molar mass of the structure shown. Bridge positions count the residues as written; N and C are the ends. Square brackets hold non-standard residues; d marks the D form. Peptide text beside a SMILES is read from it. * marks the point of attachment. Heptanoyl(6-Me) = CC(C)CCCCC(=O)*; Octanoyl(7-Me) = CC(C)CCCCCC(=O)*; Nonanoyl = CCCCCCCCC(=O)*; X1 = CC[C@H](C)CCCCC(=O)*; dDab = NCC[C@@H](N)C(=O)O; Heptanoyl = CCCCCCC(=O)*; Dab = NCC[C@H](N)C(=O)O; Nva = CCC[C@H](N)C(=O)O

Assays:
Escherichia coli [1] = assay: Antibacterial activity against Escherichia coli ATCC 25922 after 18 hrs by agar dilution method; type: functional; conditions: ATCC 25922, 18 h
Method in brief: (§1)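 Serial two-fold agar dilution per CLSI; bacteria cultured in Mueller-Hinton broth, inoculum about 10^4 cfu/spot; final concentrations 0.03-128 µg/mL; plates incubated 35 °C for 18 h. MIC = lowest concentration preventing visible growth; representative of at least two independent experiments, a third run when the two disagreed.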

Escherichia coli [2] = assay: Antibacterial activity against extended-spectrum beta-lactamase producing Escherichia coli isolate 14-11 after 18 hrs by agar dilution method; type: functional; conditions: isolate 14-11, 18 h; method in brief: as §1
Klebsiella pneumoniae [3] = assay: Antibacterial activity against extended-spectrum beta-lactamase producing Klebsiella pneumoniae 700603 after 18 hrs by agar dilution method; type: functional; conditions: Klebsiella pneumoniae, 700603, 18 h; method in brief: as §1
Klebsiella pneumoniae [4] = assay: Antibacterial activity against NDM-1 producing Klebsiella pneumoniae ATCC BAA-2146 after 18 hrs by agar dilution method; type: functional; conditions: ATCC BAA-2146, 18 h; method in brief: as §1
Pseudomonas aeruginosa = assay: Antibacterial activity against Pseudomonas aeruginosa ATCC 27853 after 18 hrs by agar dilution method; type: functional; conditions: ATCC 27853, 18 h; method in brief: as §1
Acinetobacter baumannii = assay: Antibacterial activity against Acinetobacter baumannii ATCC 19606 after 18 hrs by agar dilution method; type: functional; conditions: ATCC 19606 = CIP 70.34 = JCM 6841, 18 h; method in brief: as §1
[5] = Cytotoxicity against African green monkey Vero cells after 72 hrs by MTT assay; type: cell-based; conditions: chlorocebus sabaeus, Vero cells
Method in brief: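 Vero cells seeded at 2x10^3 cells/well, incubated 24 h at 37 °C, 5% CO2, then exposed to compound 72 h; MTT added for 2 h, medium removed, formazan dissolved in DMSO, absorbance read at 570 nm. Viability relative to untreated cells (100%); CC50 as mean ± SD of three independent experiments, each in triplicate.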

[6] = Acute toxicity in iv dosed ICR mouse assessed as survival measured daily for 7 days; type: organism-based; conditions: in vivo
Method in brief: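 ICR mice, 18 to 22 g, 4 weeks old, 10 per group (5 male, 5 female). Four to five intravenous dose groups per compound. Survival recorded daily for 7 days. LD50 (dose per kg body weight lethal to 50%) calculated by the Bliss method. LD50 values compared by one-way ANOVA.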

Mus musculus [7] = assay: Nephrotoxicity in ICR mouse assessed as tubular dilation at 2.5 mg/kg, iv bid for 7 days measured after 2 hrs post last dose by hematoxylin and eosin staining based assay; type: toxicity, organism-based; conditions: in vivo
Method in brief: (§2)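 ICR mice, 18-22 g, 4 weeks old, n=8 per group (4 male, 4 female); component in saline (0.25 mg/mL, kept at 4 °C) given iv at 2.5 mg/kg twice daily, 8 h apart, for 7 days. Kidneys taken 2 h after last dose, formalin-fixed, paraffin-embedded, sectioned, H&E stained and examined by light microscopy; saline controls included.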

Mus musculus [8] = assay: Nephrotoxicity in ICR mouse assessed as induction of prominent nuclei at 2.5 mg/kg, iv bid for 7 days measured after 2 hrs post last dose by hematoxylin and eosin staining based assay; type: toxicity, organism-based; conditions: in vivo; method in brief: as §2
Mus musculus [9] = assay: Nephrotoxicity in ICR mouse assessed as pale tubular casts at 2.5 mg/kg, iv bid for 7 days measured after 2 hrs post last dose by hematoxylin and eosin staining based assay; type: toxicity, organism-based; conditions: in vivo; method in brief: as §2

Structure (SMILES)	MIC (Escherichia coli [1])	MIC (Escherichia coli [2])	MIC (Klebsiella pneumoniae [3])	MIC (Klebsiella pneumoniae [4])	MIC (Pseudomonas aeruginosa)	MIC (Acinetobacter baumannii)	CC50 at 72 h [5]	LD50 at 168 h [6]	Activity (Mus musculus [7])	Activity (Mus musculus [8])	Activity (Mus musculus [9])
CC(C)CCCCC(=O)N[C@@H](CCN)C(=O)N[C@H](C(=O)N[C@@H](CCN)C(=O)N[C@H]1CCNC(=O)[C@H]([C@@H](C)O)NC(=O)[C@H](CCN)NC(=O)[C@H](CCN)NC(=O)[C@H](C(C)C)NC(=O)[C@@H](CC(C)C)NC(=O)[C@H](CCN)NC1=O)[C@@H](C)O ({Heptanoyl(6-Me)}-[Dab]T[Dab][Dab][Dab][dL]V[Dab][Dab]T; lactam 4-C)	0.5 µg/mL (≈ 0.438 µM)	0.25 µg/mL (≈ 0.219 µM)	0.5 µg/mL (≈ 0.438 µM)	0.5 µg/mL (≈ 0.438 µM)	2 µg/mL (≈ 1.75 µM)	1 µg/mL (≈ 0.876 µM)	225 µg/mL (≈ 197 µM)	13.2 mg/kg			
CC[C@H](C)CCCCC(=O)N[C@@H](CCN)C(=O)N[C@H](C(=O)N[C@@H](CCN)C(=O)N[C@H]1CCNC(=O)[C@H]([C@@H](C)O)NC(=O)[C@H](CCN)NC(=O)[C@H](CCN)NC(=O)[C@H]([C@@H](C)O)NC(=O)[C@@H](CC(C)C)NC(=O)[C@H](CCN)NC1=O)[C@@H](C)O (X1-[Dab]T[Dab][Dab][Dab][dL]T[Dab][Dab]T; lactam 4-C)	0.25 µg/mL (≈ 0.216 µM)	≤ 0.03 µg/mL	0.25 µg/mL (≈ 0.216 µM)	0.5 µg/mL (≈ 0.432 µM)	1 µg/mL (≈ 0.864 µM)	0.5 µg/mL (≈ 0.432 µM)	96 µg/mL (≈ 82.9 µM)	11.4 mg/kg			
CC(C)CCCCC(=O)N[C@@H](CCN)C(=O)N[C@H](C(=O)N[C@@H](CCN)C(=O)N[C@H]1CCNC(=O)[C@H]([C@@H](C)O)NC(=O)[C@H](CCN)NC(=O)[C@H](CCN)NC(=O)[C@H](CC(C)C)NC(=O)[C@@H](CC(C)C)NC(=O)[C@H](CCN)NC1=O)[C@@H](C)O [COLISTIN B] ({Heptanoyl(6-Me)}-[Dab]T[Dab][Dab][Dab][dL]L[Dab][Dab]T; lactam 4-C)	0.5 µg/mL (≈ 0.433 µM)	0.5 µg/mL (≈ 0.433 µM)	1 µg/mL (≈ 0.865 µM)	1 µg/mL (≈ 0.865 µM)	2 µg/mL (≈ 1.73 µM)	0.5 µg/mL (≈ 0.433 µM)	244 µg/mL (≈ 211 µM)	11.3 mg/kg	Non-Toxic	Non-Toxic	Non-Toxic
CC(C)CCCCC(=O)N[C@@H](CCN)C(=O)N[C@H](C(=O)N[C@@H](CCN)C(=O)N[C@H]1CCNC(=O)[C@H]([C@@H](C)O)NC(=O)[C@H](CCN)NC(=O)[C@H](CCN)NC(=O)[C@H](CC(C)C)NC(=O)[C@@H](Cc2ccccc2)NC(=O)[C@H](CCN)NC1=O)[C@@H](C)O [POLYMYXIN B2] ({Heptanoyl(6-Me)}-[Dab]T[Dab][Dab][Dab][dF]L[Dab][Dab]T; lactam 4-C)	0.5 µg/mL (≈ 0.42 µM)	0.5 µg/mL (≈ 0.42 µM)	1 µg/mL (≈ 0.841 µM)	1 µg/mL (≈ 0.841 µM)	2 µg/mL (≈ 1.68 µM)	0.5 µg/mL (≈ 0.42 µM)	159 µg/mL (≈ 134 µM)	12.6 mg/kg	Toxic	Toxic	Toxic
CCC[C@@H]1NC(=O)[C@@H](CC(C)C)NC(=O)[C@H](CCN)NC(=O)[C@@H](NC(=O)[C@H](CCN)NC(=O)[C@@H](NC(=O)[C@H](CCN)NC(=O)CCCCC(C)C)[C@@H](C)O)CCNC(=O)[C@H]([C@@H](C)O)NC(=O)[C@H](CCN)NC(=O)[C@H](CCN)NC1=O ({Heptanoyl(6-Me)}-[Dab]T[Dab][Dab][Dab][dL][Nva][Dab][Dab]T; lactam 4-C)	0.5 µg/mL (≈ 0.438 µM)	0.25 µg/mL (≈ 0.219 µM)	0.5 µg/mL (≈ 0.438 µM)	0.5 µg/mL (≈ 0.438 µM)	1 µg/mL (≈ 0.876 µM)	0.5 µg/mL (≈ 0.438 µM)	168 µg/mL (≈ 147 µM)	12.4 mg/kg			
CC[C@H](C)[C@@H]1NC(=O)[C@@H](CC(C)C)NC(=O)[C@H](CCN)NC(=O)[C@@H](NC(=O)[C@H](CCN)NC(=O)[C@@H](NC(=O)[C@H](CCN)NC(=O)CCCCC(C)C)[C@@H](C)O)CCNC(=O)[C@H]([C@@H](C)O)NC(=O)[C@H](CCN)NC(=O)[C@H](CCN)NC1=O	1 µg/mL (≈ 0.865 µM)	0.5 µg/mL (≈ 0.433 µM)	0.5 µg/mL (≈ 0.433 µM)	1 µg/mL (≈ 0.865 µM)	2 µg/mL (≈ 1.73 µM)	1 µg/mL (≈ 0.865 µM)	199 µg/mL (≈ 172 µM)	12.9 mg/kg			
CCCCCCC(=O)N[C@@H](CCN)C(=O)N[C@H](C(=O)N[C@@H](CCN)C(=O)N[C@H]1CCNC(=O)[C@H]([C@@H](C)O)NC(=O)[C@H](CCN)NC(=O)[C@H](CCN)NC(=O)[C@H](CC(C)C)NC(=O)[C@@H](Cc2ccccc2)NC(=O)[C@H](CCN)NC1=O)[C@@H](C)O [POLYMYXIN B4] (Heptanoyl-[Dab]T[Dab][Dab][Dab][dF]L[Dab][Dab]T; lactam 4-C)	0.5 µg/mL (≈ 0.425 µM)	0.5 µg/mL (≈ 0.425 µM)	1 µg/mL (≈ 0.851 µM)	0.5 µg/mL (≈ 0.425 µM)	1 µg/mL (≈ 0.851 µM)	0.5 µg/mL (≈ 0.425 µM)	160 µg/mL (≈ 136 µM)				
CC[C@H](C)CCCCC(=O)N[C@@H](CCN)C(=O)N[C@H](C(=O)N[C@@H](CCN)C(=O)N[C@H]1CCNC(=O)[C@H]([C@@H](C)O)NC(=O)[C@H](CCN)NC(=O)[C@H](CCN)NC(=O)[C@H]([C@@H](C)CC)NC(=O)[C@@H](CC(C)C)NC(=O)[C@H](CCN)NC1=O)[C@@H](C)O	1 µg/mL (≈ 0.855 µM)	0.5 µg/mL (≈ 0.428 µM)	1 µg/mL (≈ 0.855 µM)	1 µg/mL (≈ 0.855 µM)	2 µg/mL (≈ 1.71 µM)	1 µg/mL (≈ 0.855 µM)	176 µg/mL (≈ 150 µM)				
CCC[C@@H]1NC(=O)[C@@H](CC(C)C)NC(=O)[C@H](CCN)NC(=O)[C@@H](NC(=O)[C@H](CCN)NC(=O)[C@@H](NC(=O)[C@H](CCN)NC(=O)CCCC[C@@H](C)CC)[C@@H](C)O)CCNC(=O)[C@H]([C@@H](C)O)NC(=O)[C@H](CCN)NC(=O)[C@H](CCN)NC1=O (X1-[Dab]T[Dab][Dab][Dab][dL][Nva][Dab][Dab]T; lactam 4-C)	1 µg/mL (≈ 0.865 µM)	1 µg/mL (≈ 0.865 µM)	2 µg/mL (≈ 1.73 µM)	1 µg/mL (≈ 0.865 µM)	1 µg/mL (≈ 0.865 µM)	1 µg/mL (≈ 0.865 µM)	109 µg/mL (≈ 94.3 µM)				
CCCCCCCCC(=O)N[C@@H](CCN)C(=O)N[C@H](C(=O)N[C@@H](CCN)C(=O)N[C@H]1CCNC(=O)[C@H]([C@@H](C)O)NC(=O)[C@H](CCN)NC(=O)[C@H](CCN)NC(=O)[C@H](CC(C)C)NC(=O)[C@@H](Cc2ccccc2)NC(=O)[C@H](CCN)NC1=O)[C@@H](C)O [POLYMYXIN B5] (Nonanoyl-[Dab]T[Dab][Dab][Dab][dF]L[Dab][Dab]T; lactam 4-C)	2 µg/mL (≈ 1.66 µM)	2 µg/mL (≈ 1.66 µM)	2 µg/mL (≈ 1.66 µM)	4 µg/mL (≈ 3.32 µM)	4 µg/mL (≈ 3.32 µM)	2 µg/mL (≈ 1.66 µM)	33 µg/mL (≈ 27.4 µM)				
CC[C@H](C)CCCCC(=O)N[C@@H](CCN)C(=O)N[C@H](C(=O)N[C@H](CCN)C(=O)N[C@H]1CCNC(=O)[C@H]([C@@H](C)O)NC(=O)[C@H](CCN)NC(=O)[C@H](CCN)NC(=O)[C@H]([C@@H](C)O)NC(=O)[C@@H](CC(C)C)NC(=O)[C@H](CCN)NC1=O)[C@@H](C)O (X1-[Dab]T[dDab][Dab][Dab][dL]T[Dab][Dab]T; lactam 4-C)	0.5 µg/mL (≈ 0.432 µM)	1 µg/mL (≈ 0.864 µM)	1 µg/mL (≈ 0.864 µM)	1 µg/mL (≈ 0.864 µM)	1 µg/mL (≈ 0.864 µM)	1 µg/mL (≈ 0.864 µM)	145 µg/mL (≈ 125 µM)				
CC(C)CCCCCC(=O)N[C@@H](CCN)C(=O)N[C@H](C(=O)N[C@@H](CCN)C(=O)N[C@H]1CCNC(=O)[C@H]([C@@H](C)O)NC(=O)[C@H](CCN)NC(=O)[C@H](CCN)NC(=O)[C@H](CC(C)C)NC(=O)[C@@H](CC(C)C)NC(=O)[C@H](CCN)NC1=O)[C@@H](C)O ({Octanoyl(7-Me)}-[Dab]T[Dab][Dab][Dab][dL]L[Dab][Dab]T; lactam 4-C)	1 µg/mL (≈ 0.855 µM)	1 µg/mL (≈ 0.855 µM)	1 µg/mL (≈ 0.855 µM)	1 µg/mL (≈ 0.855 µM)	2 µg/mL (≈ 1.71 µM)	1 µg/mL (≈ 0.855 µM)	87 µg/mL (≈ 74.4 µM)				
